Screens as filed in PubChem BioAssay.
T cruzi inh: blocks replication of Trypanosoma cruzi; AID 1885; inhibition, % (test concentration not listed); hit rate 1.4% among 300,000; T. cruzi beta-gal in NIH3T3, luminescence, 90 h;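 active = mean inhibition across valid replicates above about 55%, limit read from the data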;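 also: signal also drops with host cell toxicity which is not excluded here; 0% = plate median of DMSO wells and 100% = zero luminescence signal; higher percent means less beta-gal luminescence so fewer parasites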
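System: Mouse NIH/3T3 fibroblasts infected with β-gal-expressing T. cruzi Tulahuen C4 | Quantity: NIH/3T3 cells, 5,000 per well | Reagent: 5000 reporter trypomastigotes per well | Dosing: Compound pinned at 50 nL/well, DMSO | Schedule: 3 h host attachment, then at least 90 h co-culture | Detection: GalScreen luminescence, 60 min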
PfHsp90 yeast 2: growth inhibition of yeast expressing Plasmodium Hsp90; S. cerevisiae expressing PfHsp90, BacTiter-Glo ATP, 48 h; yeast lacking PDR1 and PDR3 efflux regulators; inhibition, % at 9.4 µM; hit rate 0.32% among 310,000; AID 504621;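 active = every replicate shows inhibition above about 80%, whatever the replicate mean, limit read from the data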;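 also: 0% = DMSO neutral controls and 100% = 20 µM radicicol positive controls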
Beta apoptosis: blocks beta cell apoptosis | hit rate 0.8% among 300,000 | protection from apoptosis, % (no concentration beside the values) | INS-1E cytokine-induced death, ATP luminescence, 48 h; percent of positive-control rescue, neutral wells zero | AID 435005;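 active = Every replicate reaches about 75%, or at least half do and their mean reaches it too, limit read from the data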;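 also: 0% = cytokine-treated negative control wells and 100% = positive control rescue; higher means more ATP so stronger rescue from cytokine killing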
CSC inhib: cancer stem cell inhibition | inhibition, % at 7.5 µM | AID 2717 | cancer stem cell-like cells viability, luminescence | hit rate 1.1% among 300,000; in the data active = inhibition above about 75%; tested in HMLE shEcad cells
SKKanGAS inh: inhibitors of SKKanGAS S. pyogenes growth in kanamycin (SK-promoter or general growth effect) | BacTiter-Glo, 6 h | inhibition, % at 7.5 µM | hit rate 1.3% among 300,000 | AID 1662;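 active = mean replicate score, as percent of positive control median, at least 50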;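 also: strain carries kanamycin resistance gene driven by streptokinase promoter and grows in 40 µg/ml kanamycin; loss of luminescence reflects streptokinase promoter inhibition or plain growth inhibition; 0% = median of DMSO wells and 100% = positive control at its reference dose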
HIF activator: HIF pathway transcriptional activation; U2OS HRE-luciferase reporter, luminescence; normalized: DMSO 0%, desferrioxamine 100%; activation, % at 7.5 µM (by protocol); hit rate 0.32% among 300,000; AID 1910;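 active = mean activation of at least 10% of the iron chelator positive control signal, with at least half of replicates also reaching 10%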
An asterisk follows results filed as active. Shown are actives, neighbours in structure and some others; about 3.6% of the full set was active somewhere.

Cc1cc(C(F)F)nn1CC(=O)NC1C(=O)N2C(C(=O)O)=C(CSc3nnnn3C)CSC12 (stereo not drawn) was read as T cruzi inh 2, PfHsp90 yeast 2 5, Beta apoptosis 1, CSC inhib -2, SKKanGAS inh 119* and HIF activator -1.
Screening O=C(O)CN1C(=O)/C(=C\c2ccccc2OCc2ccc(Cl)cc2Cl)SC1=S returned T cruzi inh 1, PfHsp90 yeast 2 -13, Beta apoptosis -2, CSC inhib 48, SKKanGAS inh 71* and HIF activator -2.
Cc1cc(C)nc(SCC(=O)NC2=NN=C(c3ccc(Br)cc3)CS2)n1 was read as T cruzi inh 68*, Beta apoptosis 113*, CSC inhib -3, SKKanGAS inh 99* and HIF activator 0.
Screening O=[N+]([O-])c1ccc(/C=N/NC(=S)Nc2ccccc2)o1 returned T cruzi inh 41, PfHsp90 yeast 2 9, Beta apoptosis 0, CSC inhib -10, SKKanGAS inh 4 and HIF activator 0.
For CC(C)(C)C(=O)Nc1sc2c(c1C#N)CCC2 the results were T cruzi inh 0, PfHsp90 yeast 2 -29, Beta apoptosis 4, CSC inhib 7, SKKanGAS inh 5 and HIF activator 0.
`CC(C)[C@H](NC(=O)c1ccc([N+](=O)[O-])cc1Cl)C(=O)N1CCN(C/C=C/c2ccccc2)CC1` gave PfHsp90 yeast 2 -9, Beta apoptosis 37 and CSC inhib -4.
Screening O=C(N/N=C\c1ccc([N+](=O)[O-])o1)C1COc2ccccc2O1 (stereo not drawn) returned T cruzi inh 61*, PfHsp90 yeast 2 -25, CSC inhib 9, SKKanGAS inh -6 and HIF activator -1.
For CCOC(=O)c1c2ccc(OCC(=O)N/N=C/c3ccc(C)cc3)cc2n2ccccc12 the results were T cruzi inh -15, PfHsp90 yeast 2 2, Beta apoptosis 62, CSC inhib 114*, SKKanGAS inh 2 and HIF activator 0.
CCn1c2ccccc2c2cc(NC(=O)C(=O)N3CCOCC3)ccc21 was read as T cruzi inh 0, PfHsp90 yeast 2 -19, Beta apoptosis -3, CSC inhib 9, SKKanGAS inh -6 and HIF activator 1.
`Cc1cccc(N2CC(C(=O)Nc3ccccc3N3CCOCC3)CC2=O)c1C` (stereo not drawn) gave Beta apoptosis -2 and CSC inhib 8.
O=[N+]([O-])c1ccc(Nc2ccccc2)c2nonc12 was read as T cruzi inh 6, PfHsp90 yeast 2 -13, Beta apoptosis 14, CSC inhib -4, SKKanGAS inh 4 and HIF activator 0.
Screening Nc1ncnc2c1ncn2[C@@H]1O[C@H](COS(=O)(=O)O)[C@@H](O)[C@H]1O returned PfHsp90 yeast 2 -17, Beta apoptosis -10 and CSC inhib -14.
Cn1c(O)c(N=NC(=O)c2cc(-c3cccs3)nc3ccccc23)c2ccccc21 was read as T cruzi inh 13, PfHsp90 yeast 2 7, Beta apoptosis 24, SKKanGAS inh 80* and HIF activator -1.
Screening CN1Cc2c(N3CCOCC3)nc3sc(C(=O)c4ccc(Br)cc4)c(N)c3c2CC1(C)C returned T cruzi inh 23, Beta apoptosis 48, CSC inhib 102*, SKKanGAS inh 16 and HIF activator -1.
`O=Cc1cn(CCC(=O)O)nc1-c1cccc(Br)c1` gave T cruzi inh -5, PfHsp90 yeast 2 -8, Beta apoptosis 0, CSC inhib -10 and HIF activator 0.
COC(=S)N/C(=N\S(=O)(=O)c1ccc(Cl)cc1)c1ccccc1 was read as T cruzi inh -26, PfHsp90 yeast 2 -10, Beta apoptosis -6, CSC inhib -6, SKKanGAS inh -3 and HIF activator 0.
`COc1ccc(-c2nnc(NC(=O)C3CCCN3S(=O)(=O)c3cccs3)o2)cc1` (stereo not drawn) gave T cruzi inh -10, Beta apoptosis -7, SKKanGAS inh 56* and HIF activator 0.
For COc1ccc2[nH]c(CN3CCN(CCC(C)C)C(CCO)C3)c(C)c2c1 (stereo not drawn) the results were T cruzi inh 61*, PfHsp90 yeast 2 0, Beta apoptosis -6, CSC inhib -1, SKKanGAS inh -14 and HIF activator 0.
Screening COc1ccc(CN(C)S(=O)(=O)c2nnc(NC(=O)c3ccccc3Br)s2)cc1 returned T cruzi inh -7, PfHsp90 yeast 2 -5, Beta apoptosis 4, CSC inhib 30, SKKanGAS inh 59* and HIF activator 0.
CC(/C=N/NC(=O)c1cc(C(C)(C)C)[nH]n1)=C\c1ccccc1 was read as T cruzi inh 7, Beta apoptosis 9, CSC inhib 3, SKKanGAS inh -26 and HIF activator 1.
Screening CN(CC(=O)Nc1ccc(F)c(F)c1F)C(=O)Cc1ccc(S(=O)(=O)N2CCOCC2)s1 returned PfHsp90 yeast 2 -16.
Screening CCOC(=O)CCCNC(=O)CN1CCC(c2nc3ccccc3s2)CC1 returned T cruzi inh 21, PfHsp90 yeast 2 -5, Beta apoptosis 0, SKKanGAS inh -8 and HIF activator 0.
`CC12CC3(C)CC(C)(C1)CC(C(=O)NC1=NCCS1)(C2)C3` gave T cruzi inh 15, PfHsp90 yeast 2 9, Beta apoptosis -8, CSC inhib 2, SKKanGAS inh 84* and HIF activator 0.
COc1cccc(/C=N/NC(=S)Nc2cccc(C(=O)O)c2)c1O was read as T cruzi inh 19, PfHsp90 yeast 2 14, Beta apoptosis 10, CSC inhib 35 and HIF activator -1.
Screening O=C(Nc1ccc(Br)c(C(F)(F)F)c1)c1ccc(C(F)(F)F)cc1 returned T cruzi inh 47, Beta apoptosis 74*, CSC inhib 110*, SKKanGAS inh 106* and HIF activator 2.
Screening O=C(Cc1cccs1)N/N=C/c1ccco1 returned T cruzi inh -18, PfHsp90 yeast 2 -7, Beta apoptosis 1, CSC inhib -7, SKKanGAS inh 77* and HIF activator 0.
Screening CCCCn1c(N)c(N(CCOC)C(=O)CN(C)CC(=O)Nc2ccc(Cl)c(Cl)c2)c(=O)[nH]c1=O returned Beta apoptosis -1 and CSC inhib -15.
Screening CCN1CCN(C(=O)C(=O)c2cn(CC(=O)N3CCCCCC3)c3ccccc23)CC1 returned T cruzi inh 27, PfHsp90 yeast 2 30, Beta apoptosis 1, CSC inhib -9, SKKanGAS inh 5 and HIF activator 0.
O=S(=O)(Nc1nc2ccccc2nc1N1CCc2ccccc2C1)c1ccc(Cl)cc1 was read as T cruzi inh -1, PfHsp90 yeast 2 -2, Beta apoptosis 3, CSC inhib 40, SKKanGAS inh -2 and HIF activator -3.
